Results from ChEMBL document CHEMBL3244344, “Nucleoside conjugates as potential antitumor agents. 2. Synthesis and biological activity of 1-(beta-D-arabinofuranosyl)cytosine conjugates of prednisolone and prednisone” (J Med Chem, 1979).
pEC50: −log10 of the molar value.

What was measured:
L1210 [1] = test: Cytotoxicity against mouse L1210 cells assessed as growth inhibition measured at 72 hrs by trypan blue exclusion assay; format: functional; conditions: L1210, 72 h, read-out: ED50 (the source's name)
Method in brief: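 L1210 mouse lymphoid leukemia cells seeded at 2–3 × 10⁵ cells/mL in RPMI 1640 + 10% fetal calf serum with compound (from Me2SO stock, final Me2SO 0.5%, compound 100 μM or lower). Viable cells counted by 0.05% Trypan blue exclusion in a hemocytometer at 24, 48, 72 h. Treated/untreated density ratio. ED50 at 72 h interpolated from response curves of three separate experiments.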

L1210 [2] = test: Antitumor activity against mouse L1210 cells allografted in C3D2F1/J mouse assessed as median survival time at 27 mg/kg, ip qd administered for 5 days (reference value: 10 days); format: functional; conditions: route intraperitoneal
L1210 [3] = test: Antitumor activity against mouse L1210 cells allografted in C3D2F1/J mouse assessed as increase in life span at 27 mg/kg, ip qd administered for 5 days relative to control; format: functional; conditions: 120 h, route intraperitoneal
Mus musculus [4] = test: Toxicity in C3D2F1/J mouse allografted with mouse L1210 cells assessed as body weight change at 27 mg/kg, ip qd administered for 5 days measured on day 8 (reference value: 1.81 +/- 0.79 g); format: organism-based; design: dose 27 mg/kg, route intraperitoneal; conditions: in vivo, 120 h
L1210 [5] = test: Antitumor activity against mouse L1210 cells allografted in C3D2F1/J mouse assessed as median survival time at 18.2 mg/kg, ip qd administered for 5 days (reference value: 10 days); format: functional; conditions: route intraperitoneal
L1210 [6] = test: Antitumor activity against mouse L1210 cells allografted in C3D2F1/J mouse assessed as increase in life span at 18.2 mg/kg, ip qd administered for 5 days relative to control; format: functional; conditions: 120 h, route intraperitoneal
Mus musculus [7] = test: Toxicity in C3D2F1/J mouse allografted with mouse L1210 cells assessed as body weight change at 18.3 mg/kg, ip qd administered for 5 days measured on day 8 co-administered with 27 mg/kg prednisone (reference value: 1.81 +/- 0.79 g); format: organism-based; conditions: in vivo, 120 h
L1210 [8] = test: Antitumor activity against mouse L1210 cells allografted in C3D2F1/J mouse assessed as median survival time at 18.2 mg/kg, ip qd administered for 5 days co-administered with 27 mg/kg prednisolone (reference value: 9 days); format: functional
Mus musculus [9] = test: Toxicity in C3D2F1/J mouse allografted with mouse L1210 cells assessed as body weight change at 18.2 mg/kg, ip qd administered for 5 days measured on day 8 (reference value: 1.81 +/- 0.79 g); format: organism-based; design: dose 18.2 mg/kg, route intraperitoneal; conditions: in vivo, 120 h
L1210 [10] = test: Antitumor activity against mouse L1210 cells allografted in C3D2F1/J mouse assessed as median survival time at 50 mg/kg, ip qd administered for 5 days (reference value: 9 days); format: functional; conditions: route intraperitoneal
L1210 [11] = test: Antitumor activity against mouse L1210 cells allografted in C3D2F1/J mouse assessed as increase in life span at 18.3 mg/kg, ip qd administered for 5 days co-administered with 27 mg/kg prednisone relative to control; format: functional
Mus musculus [12] = test: Toxicity in C3D2F1/J mouse allografted with mouse L1210 cells assessed as body weight change at 25 mg/kg, ip qd administered for 5 days measured on day 8 (reference value: 1.81 +/- 0.79 g); format: organism-based; design: dose 25 mg/kg, route intraperitoneal; conditions: in vivo, 120 h
Mus musculus [13] = test: Toxicity in C3D2F1/J mouse allografted with mouse L1210 cells assessed as body weight change at 50 mg/kg, ip qd administered for 5 days measured on day 8 (reference value: 1.81 +/- 0.79 g); format: organism-based; design: dose 50 mg/kg, route intraperitoneal; conditions: in vivo, 120 h
L1210 [14] = test: Antitumor activity against mouse L1210 cells allografted in C3D2F1/J mouse assessed as median survival time at 18.3 mg/kg, ip qd administered for 5 days co-administered with 27 mg/kg prednisone (reference value: 9 days); format: functional
L1210 [15] = test: Antitumor activity against mouse L1210 cells allografted in C3D2F1/J mouse assessed as increase in life span at 18.2 mg/kg, ip qd administered for 5 days co-administered with 27 mg/kg prednisolone relative to control; format: functional
L1210 [16] = test: Antitumor activity against mouse L1210 cells allografted in C3D2F1/J mouse assessed as increase in life span at 50 mg/kg, ip qd administered for 5 days relative to control; format: functional; conditions: 120 h, route intraperitoneal
Mus musculus [17] = test: Toxicity in C3D2F1/J mouse allografted with mouse L1210 cells assessed as body weight change at 18.2 mg/kg, ip qd administered for 5 days measured on day 8 co-administered with 27 mg/kg prednisolone (reference value: 1.81 +/- 0.79 g); format: organism-based; conditions: in vivo, 120 h
L1210 [18] = test: Antitumor activity against mouse L1210 cells allografted in C3D2F1/J mouse assessed as median survival time at 25 mg/kg, ip qd administered for 5 days (reference value: 8 days); format: functional; conditions: route intraperitoneal
L1210 [19] = test: Antitumor activity against mouse L1210 cells allografted in C3D2F1/J mouse assessed as increase in life span at 25 mg/kg, ip qd administered for 5 days relative to control; format: functional; conditions: 120 h, route intraperitoneal

SMILES | pEC50 (L1210 [1]) | MST (L1210 [2]) [days] | ILS at 27 mg/kg (L1210 [3]) [%] | Activity (Mus musculus [4]) [g] | MST (L1210 [5]) [days] | ILS at 18.2 mg/kg (L1210 [6]) [%] | Activity (Mus musculus [7]) [g] | MST (L1210 [8]) [days] | Activity (Mus musculus [9]) [g] | MST (L1210 [10]) [days] | ILS (L1210 [11]) [%] | Activity (Mus musculus [12]) [g] | Activity (Mus musculus [13]) [g] | MST (L1210 [14]) [days] | ILS (L1210 [15]) [%] | ILS at 50 mg/kg (L1210 [16]) [%] | Activity (Mus musculus [17]) [g] | MST (L1210 [18]) [days] | ILS at 25 mg/kg (L1210 [19]) [%]
C[C@]12C=CC(=O)C=C1CC[C@@H]1[C@@H]2C(=O)C[C@@]2(C)[C@H]1CC[C@]2(O)C(=O)CO [PREDNISONE] | < 4.00 | 9.5 | -5 | -1.01 |  |  |  |  |  |  |  |  |  |  |  |  |  |  | 
Nc1ccn([C@@H]2O[C@H](CO)[C@@H](O)[C@@H]2O)c(=O)n1 [CYTARABINE] | 7.00 |  |  |  | 14.5 | 45 | -1.25 | 14 | -3.64 | 10 | 44 | -3.8 | -4.2 | 13 | 40 | 11.1 | -2.46 | 9.5 | 18.8
C[C@]12C=CC(=O)C=C1CC[C@@H]1[C@@H]2[C@@H](O)C[C@@]2(C)[C@H]1CC[C@]2(O)C(=O)CO [PREDNISOLONE] | 4.00 | 9.5 | -5 | -0.85 |  |  |  |  |  |  |  |  |  |  |  |  |  |  | 
